Results from ChEMBL document CHEMBL2177092, “Phosphoramidate ProTides of the anticancer agent FUDR successfully deliver the preformed bioactive monophosphate in cells and confer advantage over the parent nucleoside” (J Med Chem, 2011).

Columns and labels:
[1] = tested on: HeLa; test: Cytostatic activity against human HeLa cells […] by cell counting; assay type: functional, cell-based
[2] = tested on: L1210; test: Ratio of IC50 for Mycoplasma hyorhinis-infected mouse L1210 cells to IC50 for mouse L1210/0 cells after 48 hrs by cell counting; assay type: functional
How it was run: (§1)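 Murine L1210/0 cells were compared with L1210/TK cells, selected for resistance to 5-bromo-2'-dUrd, and with L1210.Hyor cells, chronically infected with Mycoplasma hyorhinis. Cells were grown in DMEM with 10% FBS, 10 mM Hepes and 1 mM pyruvate at 37 °C and 5% CO2, then seeded at 60 000 cells/well with compound. They were Coulter-counted after 48 h. […] Mean of 2–4 experiments.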

[3] = tested on: CCRF-CEM; test: Cytostatic activity against thymidine-kinase deficient human CEM cells after 72 hrs by cell counting; assay type: functional, cell-based
How it was run: (§2)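 Suspension leukemia cells in DMEM with 10% FBS, 10 mM Hepes and 1 mM sodium pyruvate at 37 °C under 5% CO2. Seeded at 60 000 cells/well with graded compound levels. Grown 48 h (L1210) or 72 h (CEM), then counted by Coulter counter. Mean ± SD of two to four independent experiments.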

[4] = Drug metabolism in DMSO/D2O assessed as metabolite 5-Fluoro-2'deoxyuridine 5'-O-[(L-Alaninyl)]phosphate formation at 5 mg measured after 11 hrs 30 mins by [31P]NMR spectroscopy in presence of human serum; assay type: ADME
How it was run: (§3)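 Compound (5.0 mg) dissolved in DMSO plus D2O and a control 31P NMR spectrum taken at 37 °C. Previously defrosted human serum then added. Spectra taken every 15 min over 14 h at 37 °C and processed by Lorentz-Gauss deconvolution. Parent and metabolite peaks were tracked by chemical shift.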

[5] = Cytostatic activity against mouse L1210/0 cells after 48 hrs by cell counting; assay type: functional, cell-based; settings: L1210/0, 48 h; how it was run: as §2
[6] = tested on: CCRF-CEM; test: Cytostatic activity against human CEM/0 cells after 72 hrs by cell counting; assay type: functional, cell-based
How it was run: (§4)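 Suspension leukemia cells in DMEM with 10% FBS, 10 mM Hepes and 1 mM sodium pyruvate at 37 °C under 5% CO2. Seeded at 60 000 cells/well with graded compound levels. Grown 48 h (L1210) or 72 h (CEM), then counted by Coulter counter. […] Mean ± SD of two to four independent experiments.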

[7] = Drug metabolism in DMSO/D2O assessed as metabolite 5-Fluoro-2'-deoxyuridine-5'-O-[1-naphthyl(L-alaninyl)]phosphate formation at 5 mg measured after 6 hrs 45 mins by [31P]NMR spectroscopy in presence of human serum; assay type: ADME; how it was run: as §3
[8] = Stability in DMSO/D2O assessed as parent compound at 5 mg measured after 13 hrs 30 mins by [31P]NMR spectroscopy in presence of human serum; assay type: ADME; settings: read-out: Stability; how it was run: as §3
[9] = tested on: HeLa; test: Cytostatic activity against thymidine-kinase deficient human HeLa cells […]; assay type: functional, cell-based
[10] = tested on: L1210; test: Cytostatic activity against thymidine-kinase deficient mouse L1210 cells after 48 hrs by cell counting; assay type: functional, cell-based; settings: L1210, 48 h; how it was run: as §2
[11] = tested on: L1210; test: Cytostatic activity against Mycoplasma hyorhinis-infected mouse L1210 cells after 48 hrs by cell counting; assay type: functional, cell-based; settings: L1210, 48 h; how it was run: as §2
[12] = tested on: L1210; test: Ratio of FUDR IC50 to compound IC50 for thymidine-kinase deficient mouse L1210 cells after 48 hrs by cell counting; assay type: functional
[13] = Stability of the compound in potassium phosphate buffer at pH 7.4 assessed as E.coli thymidine phosphorylase-mediated release of 5-FU after 5 mins by [19F] NMR spectroscopy; assay type: ADME; settings: pH 7.4, 5 min
How it was run: (§5)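 Compound (6.0 mg) in methanol-d4 plus 300 mM potassium phosphate buffer pH 7.4. […] 19F NMR recorded at 5 min, 14 h and 72 h at 25 °C, with 5-FU identified by its signal near δF 169.50 ppm.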

[14] = Stability of the compound in potassium phosphate buffer at pH 7.4 assessed as E.coli thymidine phosphorylase-mediated release of 5-FU after 14 to 72 hrs by [19F] NMR spectroscopy; assay type: ADME; how it was run: as §5
[15] = tested on: CCRF-CEM; test: Cytostatic activity against ENT1 transporter-deficient human CEM cells after 72 hrs by cell counting; assay type: functional, cell-based; how it was run: as §4
[16] = Hydrolytic stability in aqueous buffer at pH 8 at 4.5 mg measured every 12 mins over 14 hrs by [31P]NMR spectroscopy; assay type: physicochemical; settings: pH 8, 14 h
How it was run: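 Compound (4.5 mg) in methanol-d4 with pH 8 buffer (0.1 M Na2HPO4 adjusted with 0.1 M HCl). In situ 31P NMR (202 MHz) at 37 °C, spectra recorded every 12 min over 14 h.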

[17] = tested on: CCRF-CEM; test: Cytostatic activity against human CEM cells expressing human ENT1 transporter after 72 hrs by cell counting; assay type: functional, cell-based; how it was run: as §4
[18] = tested on: CCRF-CEM; test: Ratio of IC50 for human CEM cells expressing human ENT1 transporter in presence of NBMPR to IC50 for human CEM cells expressing human ENT1 transporter; assay type: functional
How it was run: (§6)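 Human T-lymphocyte CEM cells with (CEM/hEnt-1) or lacking (CEM/hEnt-0) the hENT1 transporter were seeded at 60 000 cells/well with graded compound concentrations. Transporter-inhibition runs added dipyridamole (10 μM) or NBMPR (10 μM) to CEM/hEnt-1 cells. […] Ratios are formed against untreated CEM/hEnt-1 IC50. Mean of 2–4 experiments.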

[19] = Hydrolytic stability in aqueous buffer at pH 1 at 2.6 mg measured every 12 mins over 14 hrs by [31P]NMR spectroscopy; assay type: physicochemical; settings: pH 1, 14 h
How it was run: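 Compound (2.6 mg) in methanol-d4 with pH 1 buffer made from equal parts 0.2 M HCl and 0.2 M KCl. 31P NMR at 37 °C, spectra recorded every 12 min over 14 h.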

[20] = tested on: CCRF-CEM; test: Cytostatic activity against human CEM cells expressing human ENT1 transporter after 72 hrs by cell counting in presence of dipyridamole; assay type: functional, cell-based
How it was run: (§7)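 CEM/hEnt-1 cells with 10 μM dipyridamole or 10 μM NBMPR added alongside graded compound levels, in DMEM with 10% FBS, 10 mM Hepes and 1 mM sodium pyruvate at 37 °C under 5% CO2. Seeded at 60 000 cells/well, counted by Coulter counter after 3 days.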

[21] = tested on: CCRF-CEM; test: Ratio of IC50 for human CEM cells expressing human ENT1 transporter in presence of dipyridamole to IC50 for human CEM cells expressing human ENT1 transporter; assay type: functional; how it was run: as §6
[22] = tested on: CCRF-CEM; test: Cytostatic activity against human CEM cells expressing human ENT1 transporter after 72 hrs by cell counting in presence of NBMPR; assay type: functional, cell-based; how it was run: as §7
[23] = tested on: CCRF-CEM; test: Ratio of IC50 for ENT1 transporter-deficient human CEM cells to IC50 for human CEM cells expressing human ENT1 transporter after 72 hrs by cell counting; assay type: functional; how it was run: as §6
[24] = Half life in Trizma buffer at pH 7.6 at 3 mg by [31P]NMR spectroscopy in presence of carboxypeptidase Y; assay type: physicochemical; settings: yeast (Saccharomyces cerevisiae)
How it was run: (§8)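 Compound (3.0 mg) in acetone-d6 with Trizma buffer pH 7.6. A control 31P NMR spectrum (202 MHz) was taken at 25 °C, then defrosted carboxypeptidase Y (0.1 mg in Trizma) added. Spectra recorded every 7 min over 14 h at 25 °C to follow conversion to metabolites. Half-life was estimated from these spectra.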

[25] = Drug metabolism in Trizma buffer at pH 7.6 assessed as metabolite 5-Fluoro-2'-deoxyuridine-5'-O-[1-naphthyl(L-alaninyl)]phosphate formation at 3 mg measured every 7 mins over 14 hrs by [31P]NMR spectroscopy in presence of carboxypeptidase Y; assay type: physicochemical; settings: pH 7.6, 14 h; how it was run: as §8
[26] = Ratio of 5-FU IC50 to compound IC50 for mouse L1210/0 cells after 48 hrs by cell counting; assay type: functional
[27] = tested on: L1210; test: Ratio of IC50 for thymidine-kinase deficient mouse L1210 cells to IC50 for mouse L1210/0 cells after 48 hrs by cell counting; assay type: functional; how it was run: as §1
[28] = Drug metabolism in Trizma buffer at pH 7.6 assessed as metabolite 5-Fluoro-2'deoxyuridine 5'-O-[(L-Alaninyl)]phosphate formation at 3 mg measured after 45 mins by [31P]NMR spectroscopy in presence of carboxypeptidase Y; assay type: physicochemical; settings: pH 7.6, 0.75 h; how it was run: as §8
[29] = tested on: HeLa; test: Ratio of IC50 for thymidine-kinase deficient human HeLa cells to IC50 for human HeLa cells by cell counting

## CCOC(=O)[C@H](C)NP(=O)(OC[C@H]1O[C@@H](n2cc(F)c(=O)[nH]c2=O)C[C@@H]1O)Oc1cccc2ccccc12 (mixture of isomers)
[1]
  IC50: 220 nM
[2]
  Ratio IC50: 3.4
[3]
  IC50: 1600 nM
[4]
  Drug metabolism: Active
[5]
  IC50: 28 nM
[6]
  IC50: 250 nM
[7]
  Drug metabolism: Active
[8]
  remaining at 13.5 h: 96%
[9]
  IC50: 2800 nM
[10]
  IC50: 360 nM
[11]
  IC50: 95 nM

## C[C@H](NP(=O)(OC[C@H]1O[C@@H](n2cc(F)c(=O)[nH]c2=O)C[C@@H]1O)Oc1ccccc1)C(=O)OC1CCCCC1 (mixture of isomers)
[1]
  IC50: 180 nM
[2]
  Ratio IC50: 1.25
[3]
  IC50: 1200 nM
[5]
  IC50: 32 nM
[6]
  IC50: 170 nM
[9]
  IC50: 5900 nM
[10]
  IC50: 140 nM
[11]
  IC50: 40 nM
[12]
  Ratio IC50: 21

## O=c1[nH]cc(F)c(=O)[nH]1 [FLUOROURACIL]
[3]
  IC50: 12000 nM
[13]
  Stability: Unstable
[9]
  IC50: 230 nM
[10]
  IC50: 320 nM

## C[C@H](NP(=O)(OC[C@H]1O[C@@H](n2cc(F)c(=O)[nH]c2=O)C[C@@H]1O)Oc1ccccc1)C(=O)OCc1ccccc1 (mixture of isomers)
[1]
  IC50: 130 nM
[2]
  Ratio IC50: 5.8
[3]
  IC50: 22000 nM
[14]
  Stability: Stable
[15]
  IC50: 1400 nM
[16]
  Stability: Stable
[5]
  IC50: 26 nM
[17]
  IC50: 130 nM
[13]
  Stability: Stable
[6]
  IC50: 180 nM
[18]
  Ratio IC50: 2
[19]
  Stability: Stable
[20]
  IC50: 660 nM
[9]
  IC50: 19000 nM
[21]
  Ratio IC50: 2
[10]
  IC50: 13000 nM
[11]
  IC50: 150 nM
[22]
  IC50: 720 nM
[23]
  Ratio IC50: 7

## O=c1[nH]c(=O)n([C@H]2C[C@H](O)[C@@H](CO)O2)cc1F [FLOXURIDINE]
[1]
  IC50: 50 nM
[15]
  IC50: 2500 nM
[17]
  IC50: 40 nM
[13]
  Stability: Unstable
[6]
  IC50: 22 nM
[22]
  IC50: 800 nM

## CCCCCOC(=O)[C@H](C)NP(=O)(OC[C@H]1O[C@@H](n2cc(F)c(=O)[nH]c2=O)C[C@@H]1O)Oc1cccc2ccccc12 (mixture of isomers)
[1]
  IC50: 29 nM
[24]
  half-life: < 5 min
[2]
  Ratio IC50: 2.9
[3]
  IC50: 280 nM
[5]
  IC50: 2.1 nM
[25]
  Drug metabolism: Active
[6]
  IC50: 15 nM
[26]
  Ratio IC50: 100
[27]
  Ratio IC50: 40
[9]
  IC50: 440 nM
[10]
  IC50: 130 nM
[28]
  Drug metabolism: Active
[11]
  IC50: 6 nM

## COC(=O)[C@H](C)NP(=O)(OC[C@H]1O[C@@H](n2cc(F)c(=O)[nH]c2=O)C[C@@H]1O)Oc1ccccc1 (mixture of isomers)
[1]
  IC50: 280 nM
[2]
  Ratio IC50: 22
[3]
  IC50: 35000 nM
[29]
  Ratio IC50: 15
[5]
  IC50: 40 nM
[6]
  IC50: 700 nM
[27]
  Ratio IC50: 2000
[9]
  IC50: 4700 nM
[10]
  IC50: 41000 nM
[11]
  IC50: 870 nM

## CC(C)(NP(=O)(OC[C@H]1O[C@@H](n2cc(F)c(=O)[nH]c2=O)C[C@@H]1O)Oc1ccccc1)C(=O)OCc1ccccc1 (mixture of isomers)
[1]
  IC50: 240 nM
[2]
  Ratio IC50: 0.69
[3]
  IC50: 4800 nM
[15]
  IC50: 1200 nM
[5]
  IC50: 29 nM
[17]
  IC50: 170 nM
[6]
  IC50: 230 nM
[18]
  Ratio IC50: 2
[20]
  IC50: 260 nM
[9]
  IC50: 3700 nM
[21]
  Ratio IC50: 2
[10]
  IC50: 180 nM
[11]
  IC50: 20 nM
[22]
  IC50: 610 nM
[23]
  Ratio IC50: 7

## C[C@H](NP(=O)(OC[C@H]1O[C@@H](n2cc(F)c(=O)[nH]c2=O)C[C@@H]1O)Oc1cccc2ccccc12)C(=O)OCc1ccccc1 (mixture of isomers) [FOSIFLOXURIDINE NAFALBENAMIDE]
[1]
  IC50: 65 nM
[2]
  Ratio IC50: 2.27
[3]
  IC50: 310 nM
[15]
  IC50: 600 nM
[5]
  IC50: 11 nM
[17]
  IC50: 50 nM
[6]
  IC50: 68 nM
[18]
  Ratio IC50: 2
[26]
  Ratio IC50: 30
[27]
  Ratio IC50: 5
[20]
  IC50: 130 nM
[9]
  IC50: 2500 nM
[21]
  Ratio IC50: 2
[10]
  IC50: 45 nM
[11]
  IC50: 25 nM
[22]
  IC50: 260 nM
[23]
  Ratio IC50: 7
